Assay results: ChEMBL document CHEMBL1255424, “Antistaphylococcal activity of ACHN-490 tested alone and in combination with other agents by time-kill assay” (2010)
Converted amounts (≈) assume the structure as drawn.

How the values were obtained:
Format in all cases: functional
Staphylococcus aureus [1] = assay: Antibacterial activity against community-acquired methicillin-resistant panton-valentine leukocidin-positive Staphylococcus aureus isolate 1468 after 24 hrs by modified broth macrodilution method; details: isolate 1468, 24 h
How it was run: (§1)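 MIC read after 24 h incubation by modified broth macrodilution, validated per CLSI recommendations, against recent clinical MRSA isolates (hospital- and community-acquired, hVISA, VISA, VRSA). Daptomycin tests ran in Mueller-Hinton broth with added calcium.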

Staphylococcus aureus [2] = assay: Antibacterial activity against vancomycin-intermediate Staphylococcus aureus isolate 1016 after 24 hrs by modified broth macrodilution method; details: isolate 1016, 24 h; how it was run: as §1
Staphylococcus aureus [3] = assay: Antibacterial activity against vancomycin-intermediate Staphylococcus aureus isolate 555 after 24 hrs by modified broth macrodilution method; details: isolate 555, 24 h; how it was run: as §1
Staphylococcus aureus [4] = assay: Antibacterial activity against community-acquired methicillin-resistant panton-valentine leukocidin-positive Staphylococcus aureus isolate 593 after 24 hrs by modified broth macrodilution method; details: isolate 593, 24 h; how it was run: as §1
Staphylococcus aureus [5] = assay: Antibacterial activity against community-acquired methicillin-resistant panton-valentine leukocidin-positive Staphylococcus aureus isolate 1471 after 24 hrs by modified broth macrodilution method; details: isolate 1471, 24 h; how it was run: as §1
Staphylococcus aureus [6] = assay: Antibacterial activity against vancomycin-intermediate Staphylococcus aureus isolate 1015 after 24 hrs by modified broth macrodilution method; details: isolate 1015, 24 h; how it was run: as §1
Staphylococcus aureus [7] = assay: Antibacterial activity against vancomycin-intermediate Staphylococcus aureus isolate 1003 after 24 hrs by modified broth macrodilution method; details: isolate 1003, 24 h; how it was run: as §1
Staphylococcus aureus [8] = assay: Antibacterial activity against hospital-acquired methicillin-resistant Staphylococcus aureus isolate 1808 after 24 hrs by modified broth macrodilution method; details: isolate 1808, 24 h; how it was run: as §1
Staphylococcus aureus [9] = assay: Antibacterial activity against vancomycin-intermediate Staphylococcus aureus isolate 1005 after 24 hrs by modified broth macrodilution method; details: isolate 1005, 24 h; how it was run: as §1
Staphylococcus aureus [10] = assay: Antibacterial activity against hospital-acquired methicillin-resistant Staphylococcus aureus isolate 1766 after 24 hrs by modified broth macrodilution method; details: isolate 1766, 24 h; how it was run: as §1
Staphylococcus aureus [11] = assay: Antibacterial activity against vancomycin-intermediate Staphylococcus aureus isolate 1984 after 24 hrs by modified broth macrodilution method; details: isolate 1984, 24 h; how it was run: as §1
Staphylococcus aureus [12] = assay: Antibacterial activity against vancomycin-intermediate Staphylococcus aureus after 24 hrs by modified broth macrodilution method; how it was run: as §1
Staphylococcus aureus [13] = assay: Antibacterial activity against vancomycin-intermediate Staphylococcus aureus isolate 1017 after 24 hrs by modified broth macrodilution method; details: isolate 1017, 24 h; how it was run: as §1
Staphylococcus aureus [14] = assay: Antibacterial activity against hospital-acquired methicillin-resistant Staphylococcus aureus isolate 1867 after 24 hrs by modified broth macrodilution method; details: isolate 1867, 24 h; how it was run: as §1
Staphylococcus aureus [15] = assay: Antibacterial activity against hospital-acquired methicillin-resistant Staphylococcus aureus isolate 1806 after 24 hrs by modified broth macrodilution method; details: isolate 1806, 24 h; how it was run: as §1
Staphylococcus aureus [16] = assay: Antibacterial activity against vancomycin-intermediate Staphylococcus aureus isolate 1011 after 24 hrs by modified broth macrodilution method; details: isolate 1011, 24 h; how it was run: as §1
Staphylococcus aureus [17] = assay: Antibacterial activity against vancomycin-intermediate Staphylococcus aureus isolate 1008 after 24 hrs by modified broth macrodilution method; details: isolate 1008, 24 h; how it was run: as §1
Staphylococcus aureus [18] = assay: Antibacterial activity against methicillin-resistant Staphylococcus aureus isolate 2003 after 24 hrs by modified broth macrodilution method; details: isolate 2003, 24 h; how it was run: as §1
Staphylococcus aureus [19] = assay: Antibacterial activity against community-acquired methicillin-resistant panton-valentine leukocidin-positive Staphylococcus aureus isolate 813 after 24 hrs by modified broth macrodilution method; details: isolate 813, 24 h; how it was run: as §1
Staphylococcus aureus [20] = assay: Antibacterial activity against vancomycin-resistant Staphylococcus aureus isolate 1264 after 24 hrs by modified broth macrodilution method; details: isolate 1264, 24 h; how it was run: as §1
Staphylococcus aureus [21] = assay: Antibacterial activity against vancomycin-intermediate Staphylococcus aureus isolate 1012 after 24 hrs by modified broth macrodilution method; details: isolate 1012, 24 h; how it was run: as §1
Staphylococcus aureus [22] = assay: Antibacterial activity against vancomycin-resistant Staphylococcus aureus isolate 510 after 24 hrs by modified broth macrodilution method; details: isolate 510, 24 h; how it was run: as §1
Staphylococcus aureus [23] = assay: Antibacterial activity against vancomycin-resistant Staphylococcus aureus isolate 509 after 24 hrs by modified broth macrodilution method; details: isolate 509, 24 h; how it was run: as §1
Staphylococcus aureus [24] = assay: Antibacterial activity against vancomycin-hetero-intermediate Staphylococcus aureus after 24 hrs by modified broth macrodilution method; how it was run: as §1
Staphylococcus aureus [25] = assay: Antibacterial activity against vancomycin-intermediate Staphylococcus aureus isolate 1007 after 24 hrs by modified broth macrodilution method; details: isolate 1007, 24 h; how it was run: as §1

**Q.** For `CCCCCCCCCC(=O)N[C@@H](Cc1c[nH]c2ccccc12)C(=O)N[C@H](CC(N)=O)C(=O)N[C@@H](CC(=O)O)C(=O)N[C@@H]1C(=O)NCC(=O)N[C@@H](CCCN)C(=O)N[C@@H](CC(=O)O)C(=O)N[C@H](C)C(=O)N[C@@H](CC(=O)O)C(=O)NCC(=O)N[C@H](CO)C(=O)N[C@@H]([C@H](C)CC(=O)O)C(=O)N[C@@H](CC(=O)c2ccccc2N)C(=O)O[C@@H]1C`, which MIC (Staphylococcus aureus [1]) is on record?
**A.** 1 µg/mL (≈ 0.617 µM)

**Q.** And the MIC (Staphylococcus aureus [2])?
**A.** 2 µg/mL (≈ 1.23 µM)

**Q.** And the MIC (Staphylococcus aureus [3])?
**A.** 4 µg/mL (≈ 2.47 µM)

**Q.** And the MIC (Staphylococcus aureus [4])?
**A.** 0.5 µg/mL (≈ 0.309 µM)

**Q.** And the MIC (Staphylococcus aureus [5])?
**A.** 0.5 µg/mL (≈ 0.309 µM)

**Q.** What about the MIC (Staphylococcus aureus [6]) of the same molecule?
**A.** 1 µg/mL (≈ 0.617 µM)

**Q.** What about the MIC (Staphylococcus aureus [7]) of the same molecule?
**A.** 2 µg/mL (≈ 1.23 µM)

**Q.** What about the MIC (Staphylococcus aureus [8]) of the same molecule?
**A.** 0.5 µg/mL (≈ 0.309 µM)

**Q.** What about the MIC (Staphylococcus aureus [9]) of the same molecule?
**A.** 1 µg/mL (≈ 0.617 µM)

**Q.** And the MIC (Staphylococcus aureus [10])?
**A.** 1 µg/mL (≈ 0.617 µM)

**Q.** And the MIC (Staphylococcus aureus [11])?
**A.** 2 µg/mL (≈ 1.23 µM)

**Q.** What about the MIC (Staphylococcus aureus [12]) of the same molecule?
**A.** 0.5 µg/mL (≈ 0.309 µM)

**Q.** What about the MIC (Staphylococcus aureus [13]) of the same molecule?
**A.** 1 µg/mL (≈ 0.617 µM)

**Q.** And the MIC (Staphylococcus aureus [14])?
**A.** 0.5 µg/mL (≈ 0.309 µM)

**Q.** And the MIC (Staphylococcus aureus [15])?
**A.** 0.5 µg/mL (≈ 0.309 µM)

**Q.** And the MIC (Staphylococcus aureus [16])?
**A.** 1 µg/mL (≈ 0.617 µM)

**Q.** What about the MIC (Staphylococcus aureus [17]) of the same molecule?
**A.** 2 µg/mL (≈ 1.23 µM)

**Q.** And the MIC (Staphylococcus aureus [18])?
**A.** 0.5 µg/mL (≈ 0.309 µM)

**Q.** And the MIC (Staphylococcus aureus [19])?
**A.** 0.5 µg/mL (≈ 0.309 µM)

**Q.** What about the MIC (Staphylococcus aureus [20]) of the same molecule?
**A.** 0.25 µg/mL (≈ 0.154 µM)

**Q.** What about the MIC (Staphylococcus aureus [21]) of the same molecule?
**A.** 1 µg/mL (≈ 0.617 µM)

**Q.** And the MIC (Staphylococcus aureus [22])?
**A.** 0.5 µg/mL (≈ 0.309 µM)

**Q.** And the MIC (Staphylococcus aureus [23])?
**A.** 0.5 µg/mL (≈ 0.309 µM)

**Q.** What about the MIC (Staphylococcus aureus [24]) of the same molecule?
**A.** 0.5 µg/mL (≈ 0.309 µM)

**Q.** And the MIC (Staphylococcus aureus [25])?
**A.** 2 µg/mL (≈ 1.23 µM)
